Consider 19 molecules from ChEMBL document CHEMBL4814053, “Inhibitors of heat shock protein 70 (Hsp70) with enhanced metabolic stability reduce tau levels” (Bioorg Med Chem Lett, 2021).

Calls of active or inactive are those of the source. The calls are words filed in the database; no cut-off is given here.

A short description of data set [1]: Metabolic stability in mouse liver microsomes assessed as parent compound remaining after 30 mins. It is filed as ADME, Microsome. The note with it: for remaining at 0.5 h: liver microsomes, read-out: Stabilty; for Stabilty: microsomes, 0.5 h. Put shortly: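 Compound incubated with mouse liver microsomes for 30 minutes at 37 °C, with dextromethorphan as positive control. Read-out is the percentage of unmodified compound remaining at 30 min.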
(Liver microsomes are vesicles of endoplasmic reticulum, rich in cytochrome P450 enzymes.)

A short description of data set [2]: Metabolic stability in mouse liver microsomes assessed as half life. The class given is ADME, Microsome. As to conditions: for half-life: liver microsomes. Put shortly: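 Half-life in mouse liver microsome assays was calculated from the amount of compound remaining over time, with dextromethorphan as positive control.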
For data set [3], the system named is SH-SY5Y. Description: Induction of heat shock response in human SH-SY5Y cells assessed as effect on HSP90 expression at 3 to 30 uM incubated for 24 hrs by Western blot analysis. It is filed as cell-based. The note with it: dose 3-30 µM. Put shortly: (§1)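 Cells treated for 24 h at the indicated concentrations, then lysed; total tau, Hsp72 and Hsp90 levels analyzed by Western blot. HeLaC3 cells over-express 0N4R tau. SH-SY5Y cells express tau at physiological levels.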
Background: Immunoblotting shows a protein as a band on a membrane.

The subject of a further data set is HeLa C3. As to the kind of experiment: Inhibition of HSP70 in human HeLa C3 cells assessed as degradation of tau at >10 uM incubated for 24 hrs by Western blot analysis. The class given is cell-based. The note with it: dose microM >10, time 24.0 hrs. Put shortly:
as §1

Data set [4] is described as follows: Induction of heat shock response in human HeLa C3 cells assessed as effect on HSP90 expression at 3 to 30 uM incubated for 24 hrs by Western blot analysis. The class given is cell-based. The note with it: hela c3, 24 h, dose 3-30 µM. Put shortly:
as §1

Data set [5] is described as follows: Induction of heat shock response in human HeLa C3 cells assessed as effect on HSP72 expression at 3 to 30 uM incubated for 24 hrs by Western blot analysis. The class given is cell-based. As to conditions: hela c3, 24 h, dose 3-30 µM. Put shortly: as §1
The subject of data set [6] is SH-SY5Y. Description: Induction of heat shock response in human SH-SY5Y cells assessed as effect on HSP72 expression at 3 to 30 uM incubated for 24 hrs by Western blot analysis. It is filed as cell-based. The note with it: dose 3-30 µM. Put shortly:
as §1

Data set [7] deals with SH-SY5Y. Description: Inhibition of HSP70 in human SH-SY5Y cells assessed as degradation of tau at 3 to 30 uM incubated for 24 hrs by Western blot analysis relative to control. It is filed as cell-based. The note with it: dose 3-30 µM. Put shortly:
as §1

Usually half-life stands for how long it takes for the measured level to halve. Usually inhibition stands for the relative decrease from the control value, in per cent.

For the molecule `CCn1c(=O)/c(=C2\Sc3ccc(Cl)cc3N2C)s/c1=C\c1ccccn1`, in data set [1], the remaining at 0.5 h came out at 37%. Moreover, the half-life in data set [2] worked out at 17 min.
As to `CCn1c(=O)/c(=C2\Sc3ccccc3N2C)s/c1=C\c1ccncc1`, the remaining at 0.5 h in data set [1] turned out to be 6%.
Consider `CCn1c(=O)/c(=C2\Sc3c(Cl)cccc3N2C)s/c1=C\c1ccncc1`, for which the Stabilty entry in data set [1] was “Nd(Insoluble)”.
As to `CCn1c(=O)/c(=C2\Sc3cccc(F)c3N2C)s/c1=C\c1ccccn1`, the remaining at 0.5 h in data set [1] amounted to 12%.
`CCn1c(=O)/c(=C2\Sc3cc(Cl)ccc3N2C)s/c1=C\c1ccccn1`: in data set [1], the remaining at 0.5 h came out at 13%.
Still for that read-out and setting: the value for `CCn1c(=O)/c(=C2\Sc3c(Cl)cccc3N2C)s/c1=C\c1ccccn1` was 17%; that for `CCn1c(=O)/c(=C2\Sc3c(F)cccc3N2C)s/c1=C\c1ccncc1` was 30%.
For the molecule `CCn1c(=O)/c(=C2\Sc3ccc(Cl)cc3N2C)s/c1=C\c1ccncc1`, in data set [1], the remaining at 0.5 h turned out to be 52%. In data set [2] (microsomes), the t1/2 was 36 min. Further, the Activity entry (in the data set on SH-SY5Y [3]; in data set [4]; in data set [5]; in the data set on SH-SY5Y [6]) was “Non-Toxic” each time. Also, in the data set on HeLa C3, the inhibition entry is “Active”. In addition, in the data set on SH-SY5Y [7], the inhibition is 80%.
On to `CCn1c(=O)/c(=C2\Sc3cc(F)ccc3N2C)s/c1=C\c1ccccn1`, for which the remaining at 0.5 h in data set [1] is 5%.
On the same count and under the same terms, to `CCn1c(=O)/c(=C2\Sc3ccc(F)cc3N2C)s/c1=C\c1ccccn1` belongs 19%; to `CCn1c(=O)/c(=C2\Sc3ccc(F)cc3N2C)s/c1=C\c1ccncc1`, 23%.
Turning to `CCn1c(=O)/c(=C2\Sc3ccccc3N2C)s/c1=C\c1ccccn1`, the Stabilty result in data set [1] (BLD = below limit of detection) is “Bld”. Moreover, the half-life in data set [2] was less than 3 min.
Take `CCn1c(=O)/c(=C2\Sc3cc(F)ccc3N2C)s/c1=C\c1ccncc1`: the remaining at 0.5 h in data set [1] is 13%.
The same measure, in the same setting: the value for `CCn1c(=O)/c(=C2\Sc3cccc(F)c3N2C)s/c1=C\c1ccncc1` was 33%.
For the molecule `CCn1c(=O)/c(=C2\Sc3cccc(Cl)c3N2C)s/c1=C\c1ccncc1`, in data set [1], the Stabilty entry was “Nd(Insoluble)”.
For the molecule `CCn1c(=O)/c(=C2\Sc3cccc(Cl)c3N2C)s/c1=C\c1ccccn1`, the remaining at 0.5 h in data set [1] came out at 38%. For the same molecule, the half-life in data set [2] came to 23 min.
The like results for `CCn1c(=O)/c(=C2\Sc3cc(Cl)ccc3N2C)s/c1=C\c1ccncc1` were, in that order, 39% and 22 min.
With `COc1ccc2c(c1)[C@]13CCCC[C@@H]1[C@H](C2)N(C)CC3` [DEXTROMETHORPHAN], in data set [2], the half-life was found to be 25 min.
In the case of `CCn1c(=O)/c(=C2\Sc3c(F)cccc3N2C)s/c1=C\c1ccccn1`, the remaining at 0.5 h in data set [1] came out at 12%.
